In brackets after ≈: the same amount, converted by molar mass. Activity calls are given as the source filed them. No cut-off for these calls is given here.
What was measured:
[1] = test system: Streptococcus pneumoniae; test: Antimicrobial activity against Streptococcus pneumoniae NMU112 infected in po dosed CBA/J mouse lungs assessed as reduction in number of colony forming units after 24 to 48 hr relative to control; format: functional, organism-based
In short: (§1)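 CBA/J mice (28–30 g) dosed by oral gavage twice daily for 3 days, saline as control. Infected 24 h after the last dose with 5 × 10⁴ CFU via the oropharynx under light ketamine/xylazine anesthesia. Blood, lung homogenate and pooled BALF supernatant were plated on agar with 200 μg/ml ERY and incubated about 24 h at 37°C for CFU. Three mice per group per time point, three experiments.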

[2] = test system: Streptococcus pneumoniae; test: Reduction of pneumolysin production in Streptococcus pneumoniae NMU112 lysates at 5 ug/mL after 12 hrs by Western blot relative to control; format: functional, organism-based
In short: (§2)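 NMU112 at 5 × 10⁷ CFU/ml in THY cultured with macrolide at 37°C for 12 h, then whole-cell sonicated lysates run on SDS-PAGE and immunoblotted for pneumolysin. Band densitometry as mean % of drug-free culture; two cultures per dose per experiment, three experiments.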

[3] = test system: Streptococcus pneumoniae; test: Inhibition of Streptococcus pneumoniae NMU112 induced MMP7 expression level in po dosed CBA/J mouse assessed as decrease in caseinolytic activity after 6 to 48 hrs relative to control; format: functional, organism-based
In short: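 Casein zymography on lung extract (100 μg protein) in 4–16% casein gels. The 19-kDa mature MMP-7 lysis band was scanned by densitometry and expressed as % of infected controls. Five to six mice per time point, three experiments.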

[4] = test system: Streptococcus pneumoniae; test: Reduction of pneumococcal surface protein A in Streptococcus pneumoniae NMU112 infected CBA/J mouse lung lysates after 48 hrs by Western blot relative to control; format: functional, organism-based
In short: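 Left-lung Triton X extract (1 mg protein) immunoprecipitated with anti-PspA on protein G beads, then run on SDS-12% PAGE and Western blotted. Densitometry given as % of control. Three mice per group per time point.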

[5] = test system: Streptococcus pneumoniae; test: Reduction in Streptococcus pneumoniae NMU112 infection induced elevation in syndecan-1 shedding in po dosed CBA/J mouse bronchoalveolar lavage fluid relative to control; format: functional, organism-based; details: Lung
In short: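 Syndecan-1 ectodomains in 100 μl BALF measured by sandwich ELISA: 281-2 capture antibody, biotinylated 281-2 detection, streptavidin-HRP/TMB, read at 450 nm. Range 2.5–245 ng/ml. Three mice per time point, triplicate, three experiments.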

[6] = test system: Plasma; test: Drug level in Streptococcus pneumoniae NMU112 infected CBA/J mouse plasma at 5 mg/kg/day, po after 72 hrs; format: ADME, organism-based; set-up: route oral; details: in vivo
In short: (§3)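 Oral gavage at 5 mg/kg/day (0.075 mg twice daily, six doses). Plasma and PBS lung homogenates were taken 24, 48 and 72 h after the last dose. Assayed by HPLC-electrochemical detection with an erythromycin internal standard; linear ranges 0.15–10.5 (plasma) and 0.4–11.8 μg/ml (lung). Five mice per time point; mean ± SD.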

[7] = test system: Streptococcus pneumoniae; test: Reduction in Streptococcus pneumoniae NMU112 infection-induced elevation in keratinocyte-derived chemokine level in po dosed CBA/J mouse bronchoalveolar lavage fluid after 8 hrs by sandwich ELISA relative to control; format: functional, organism-based; details: Lung
[8] = test system: Streptococcus pneumoniae; test: Antimicrobial activity against drug-resistant Streptococcus pneumoniae NMU112 infected CBA/J mouse assessed as animal survival at 1.25 mg/kg, po; format: functional, organism-based; set-up: dose 1.25 mg/kg
In short: (§4)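 Male CBA/J mice, 3-4 weeks old, 28-30 g. Macrolide given by oral gavage in saline for 3 days; RXM, ERY and CLR twice daily at 12-h intervals, AZM once daily. Saline controls. 24 h after the last dose, mice were infected intratracheally with 5 × 10⁴ CFU NMU112 (erm(B)/mef(A)). Kaplan-Meier survival and median survival time, log rank test; 10 mice per group per experiment.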

[9] = test system: Streptococcus pneumoniae; test: Antimicrobial activity against Streptococcus pneumoniae NMU605; format: functional
In short: (§5)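 Broth microdilution MIC (NCCLS method) in Mueller-Hinton broth with 3% lysed horse blood; clinical isolates NMU605 (serotype 3) and NMUP45 (serotype 4).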

[10] = test system: Streptococcus pneumoniae; test: Increase in Streptococcus pneumoniae NMU112 infection-induced reduction in MCP1 level in po dosed CBA/J mouse lung by sandwich ELISA relative to control
[11] = test system: Streptococcus pneumoniae; test: Antimicrobial activity against Streptococcus pneumoniae NMU112 infected in po dosed CBA/J mouse bronchoalveolar lavage fluid assessed as reduction in number of colony forming units after 24 to 48 hrs relative to control; format: functional, organism-based; details: Lung; in short: as §1
[12] = species on record: Mus musculus; test: Reduction of MMP7 expression level in UV rays killed Streptococcus pneumoniae NMU112 infected CBA/J mouse bronchoalveolar lavage fluid relative to control; format: functional, organism-based; details: Lung
[13] = test system: Streptococcus pneumoniae; test: Antimicrobial activity against Streptococcus pneumoniae NMU112 infected in po dosed CBA/J mouse blood assessed as number of colony forming units after 5 days relative to control; format: functional; in short: as §1
[14] = test system: Plasma; test: Drug level in Streptococcus pneumoniae NMU112 infected CBA/J mouse plasma at 5 mg/kg/day, po after 48 hrs; format: ADME, organism-based; set-up: route oral; details: in vivo; in short: as §3
[15] = test system: Streptococcus pneumoniae; test: Antimicrobial activity against drug-resistant Streptococcus pneumoniae NMU112 infected CBA/J mouse assessed as median survival time at 7.5 mg/kg, po relative to control; format: functional; in short: as §4
[16] = test system: Streptococcus pneumoniae; test: Reduction of pneumolysin production in Streptococcus pneumoniae NMU112 infected CBA/J mouse lung lysates after 48 hrs of infection by Western blot relative to control; format: functional, organism-based
In short: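 Left lungs (n, 3 per group per time point) homogenised in Tris-HCl pH 7.5 with NaCl and Triton X, then centrifuged. Extract (1 mg protein) immunoprecipitated with anti-PLY on protein G beads, run on SDS-12% PAGE and blotted. Band densitometry expressed as % of control mice after oral pretreatment and intratracheal NMU112 infection.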

[17] = test system: Streptococcus pneumoniae; test: Reduction in Streptococcus pneumoniae NMU112 infection-induced elevation in keratinocyte-derived chemokine level in po dosed CBA/J mouse lung after 12 hrs by sandwich ELISA relative to control; format: functional, organism-based
In short: (§6)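 Lung homogenate in lysis buffer with protease inhibitors, 30 min on ice, spun 12,000 × g 20 min at 4°C. KC or MCP-1 measured by sandwich ELISA, detection limit 2 pg/ml. Three mice per group per time point after infection with 5 × 10⁴ CFU, each sample in triplicate, two experiments.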

[18] = test system: Streptococcus pneumoniae; test: Antimicrobial activity against Streptococcus pneumoniae NMU605 infected CBA/J mouse assessed as animal survival at => 2.5 mg/kg, po relative to control; format: functional, organism-based; set-up: dose 2.5 mg/kg
[19] = test system: Streptococcus pneumoniae; test: Inhibition of Streptococcus pneumoniae NMU112 infection-induced polymorphonuclear leukocytes infiltration in CBA/J mouse lung assessed as MPO activity after 12 hrs relative to control; format: functional, organism-based
In short: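 Lungs (n = 4 per group per time point) removed after blood collection, weighed and frozen, then assayed with an MPO kit. Activity given as units per mg protein.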

[20] = test system: Streptococcus pneumoniae; test: Antimicrobial activity against Streptococcus pneumoniae NMU112; format: functional
In short: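 Broth microdilution MIC per NCCLS in Mueller-Hinton broth with 3% lysed horse blood.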

[21] = test system: Streptococcus pneumoniae; test: Antimicrobial activity against drug-resistant Streptococcus pneumoniae NMU112 infected CBA/J mouse assessed as median survival time at 10 mg/kg, po relative to control; format: functional; in short: as §4
[22] = test system: Plasma; test: Drug level in Streptococcus pneumoniae NMU112 infected CBA/J mouse plasma at 5 mg/kg/day, po after 24 hrs; format: ADME, organism-based; set-up: route oral; details: in vivo; in short: as §3
[23] = test system: Lung; test: Drug level in Streptococcus pneumoniae NMU112 infected CBA/J mouse lung tissue at 5 mg/kg/day, po after 72 hrs; format: ADME, organism-based; set-up: route oral; details: in vivo; in short: as §3
[24] = test system: Streptococcus pneumoniae; test: Antimicrobial activity against Streptococcus pneumoniae NMU112 infected in po dosed CBA/J mouse blood assessed as number of colony forming units after 4 days relative to control; format: functional; in short: as §1
[25] = test system: Streptococcus pneumoniae; test: Antimicrobial activity against Streptococcus pneumoniae NMU112 infected in po dosed CBA/J mouse blood assessed as number of colony forming units after 6 days relative to control; format: functional; in short: as §1
[26] = test system: Streptococcus pneumoniae; test: Antimicrobial activity against Streptococcus pneumoniae NMUP45 infected CBA/J mouse assessed as animal survival at => 5 mg/kg, po relative to control; format: functional, organism-based; set-up: dose 5 mg/kg
[27] = test system: Streptococcus pneumoniae; test: Antimicrobial activity against drug-resistant Streptococcus pneumoniae NMU112 infected CBA/J mouse assessed as median survival time at 5 mg/kg, po relative to control; format: functional; in short: as §4
[28] = test system: Streptococcus pneumoniae; test: Antimicrobial activity against Streptococcus pneumoniae NMU112 infected in po dosed CBA/J mouse blood assessed as number of colony forming units after 7 days relative to control; format: functional; in short: as §1
[29] = species on record: Mus musculus; test: Reduction of polymorphonuclear leukocytes in UV rays killed Streptococcus pneumoniae NMU112 infected CBA/J mouse bronchoalveolar lavage fluid relative to control; format: functional, organism-based; details: Lung
[30] = test system: Lung; test: Drug level in Streptococcus pneumoniae NMU112 infected CBA/J mouse lung tissue at 5 mg/kg/day, po after 24 hrs; format: ADME, organism-based; set-up: route oral; details: in vivo; in short: as §3
[31] = test system: Lung; test: Drug level in Streptococcus pneumoniae NMU112 infected CBA/J mouse lung tissue at 5 mg/kg/day, po after 48 hrs; format: ADME, organism-based; set-up: route oral; details: in vivo; in short: as §3
[32] = test system: Streptococcus pneumoniae; test: Increase in Streptococcus pneumoniae NMU112 infection-induced reduction in MCP1 level in po dosed CBA/J mouse lung after 12 to 36 hrs by sandwich ELISA relative to control; format: functional, organism-based; in short: as §6
[33] = test system: Streptococcus pneumoniae; test: Inhibition of pneumococcal surface protein A production in Streptococcus pneumoniae NMU112 lysates at 5 ug/mL after 12 hrs by Western blot relative to control; format: functional, organism-based
In short: (§7)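 Strain NMU112 (5 × 10⁷ CFU/ml in THY) cultured 12 h at 37°C with drug. Sonicated whole-cell lysates run on SDS-PAGE and Western blotted; bands measured by densitometry as % of drug-free culture. Two cultures per dose, three experiments (n = 5–6).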

[34] = test system: Streptococcus pneumoniae; test: Antimicrobial activity against Streptococcus pneumoniae NMUP45; format: functional; in short: as §5
[35] = test system: Streptococcus pneumoniae; test: Inhibition of pneumococcal surface protein A production in Streptococcus pneumoniae NMU112 lysates at 10 ug/mL after 12 hrs by Western blot relative to control; format: functional, organism-based; in short: as §7
[36] = test system: Streptococcus pneumoniae; test: Antimicrobial activity against drug-resistant Streptococcus pneumoniae NMU112 infected CBA/J mouse assessed as median survival time at 20 mg/kg, po relative to control; format: functional; in short: as §4
[37] = test system: Streptococcus pneumoniae; test: Antimicrobial activity against Streptococcus pneumoniae NMU112 infected in po dosed CBA/J mouse assessed as delaying in development of bacteremia […]; format: functional, organism-based
[38] = test system: Streptococcus pneumoniae; test: Reduction of pneumolysin production in Streptococcus pneumoniae NMU112 lysates at 10 ug/mL after 12 hrs by Western blot relative to control; format: functional, organism-based; in short: as §2

For `CC[C@H]1OC(=O)[C@H](C)[C@@H](O[C@H]2C[C@@](C)(OC)[C@@H](O)[C@H](C)O2)[C@H](C)[C@@H](O[C@@H]2O[C@H](C)C[C@H](N(C)C)[C@H]2O)[C@](C)(O)C[C@@H](C)/C(=N\OCOCCOC)[C@H](C)[C@@H](O)[C@]1(C)O` [ROXITHROMYCIN], the Activity [1] was “Active”, the Activity [2] was “inactive” and the Activity [3] was “Active”. For the same compound, the Activity [4] was “Active”, the Activity [5] was “Active” and the Concn [6] was 540 ng/mL. For the same compound, the Activity [7] was “Active”, the Activity [8] was “inactive” and the MIC [9] was 0.06 µg/mL (≈ 0.0717 µM). The Activity [10] was “Active”, the Activity [11] was “Active” and the Activity [12] was “Active”. The log10CFU/ml [13] was 3.68, the Concn [14] was 1360 ng/mL and the MST [15] was 6.3 days. For the same compound, the Activity [16] was “Active”, the Activity [17] was “Active” and the Activity [18] was “Active”. The Activity [19] was “Active”, the MIC [20] was no less than 256 µg/mL and the MST [21] was 6.6 days. The Concn [22] was 3870 ng/mL, the Concn [23] was 650 ng/mL and the log10CFU/ml [24] was 2.14. The log10CFU/ml [25] was 4.27, the Activity [26] was “Active” and the MST [27] was 5.8 days. For the same compound, the log10CFU/ml [28] was “>=5.11”, the Activity [29] was “Active” and the Concn [30] was 5220 ng/mL. The Concn [31] was 2870 ng/mL, the Activity [32] was “Active” and the Activity [33] was “inactive”. The MIC [34] was 4 µg/mL (≈ 4.78 µM).

With `CC[C@H]1OC(=O)[C@H](C)[C@@H](O[C@H]2C[C@@](C)(OC)[C@@H](O)[C@H](C)O2)[C@H](C)[C@@H](O[C@@H]2O[C@H](C)C[C@H](N(C)C)[C@H]2O)[C@](C)(O)C[C@@H](C)C(=O)[C@H](C)[C@@H](O)[C@]1(C)O` [ERYTHROMYCIN] the Activity [2] was “Active”, the Activity [35] was “Active” and the MIC [9] was 0.03 µg/mL (≈ 0.0409 µM). The MST [36] was 6.78 days, the Activity [37] was “Active” and the Activity [38] was “Active”. For the same compound, the MIC [20] was no less than 256 µg/mL, the MST [21] was 5.27 days and the MIC [34] was 2 µg/mL (≈ 2.73 µM).
